Test results from ChEMBL document CHEMBL4261510, “Synthesis of novel inhibitors of α-amylase based on the thiazolidine-4-one skeleton containing a pyrazole moiety and their configurational studies” (Medchemcomm, 2017).

Key:
[1] = molecular target: Alpha amylase (Homo sapiens) (UniProt P0DUB6); assay: Inhibition of human alpha-amylase at 50 ug/ml using starch as substrate preincubated for 30 mins by 3,5-dinitrosalicylic acid color reagent based assay relative to control
How it was run: (§1)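 Test samples were prepared as a DMSO stock of 10 mg/10 mL and assayed at 50, 100 and 200 μg mL–1. Enzyme was at 1 unit per mL in 20 mM sodium phosphate, pH 6.9. Sample and enzyme were incubated 30 min at 25 °C. DNSA colour reagent was added, then heated 15 min at 85 °C and read at 595 nm. Soluble potato starch (0.5–1% w/v) was the substrate. Inhibition % was taken against a DMSO control, with blanks correcting background.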

[2] = molecular target: Alpha amylase (Homo sapiens) (UniProt P0DUB6); assay: Inhibition of human alpha-amylase at 200 ug/ml using starch as substrate preincubated for 30 mins by 3,5-dinitrosalicylic acid color reagent based assay relative to control; how it was run: as §1
[3] = molecular target: Alpha amylase (Homo sapiens) (UniProt P0DUB6); assay: Inhibition of human alpha-amylase at 100 ug/ml using starch as substrate preincubated for 30 mins by 3,5-dinitrosalicylic acid color reagent based assay relative to control; how it was run: as §1

Chain of Alpha amylase (Homo sapiens) (P0DUB6 whole entry, looked up): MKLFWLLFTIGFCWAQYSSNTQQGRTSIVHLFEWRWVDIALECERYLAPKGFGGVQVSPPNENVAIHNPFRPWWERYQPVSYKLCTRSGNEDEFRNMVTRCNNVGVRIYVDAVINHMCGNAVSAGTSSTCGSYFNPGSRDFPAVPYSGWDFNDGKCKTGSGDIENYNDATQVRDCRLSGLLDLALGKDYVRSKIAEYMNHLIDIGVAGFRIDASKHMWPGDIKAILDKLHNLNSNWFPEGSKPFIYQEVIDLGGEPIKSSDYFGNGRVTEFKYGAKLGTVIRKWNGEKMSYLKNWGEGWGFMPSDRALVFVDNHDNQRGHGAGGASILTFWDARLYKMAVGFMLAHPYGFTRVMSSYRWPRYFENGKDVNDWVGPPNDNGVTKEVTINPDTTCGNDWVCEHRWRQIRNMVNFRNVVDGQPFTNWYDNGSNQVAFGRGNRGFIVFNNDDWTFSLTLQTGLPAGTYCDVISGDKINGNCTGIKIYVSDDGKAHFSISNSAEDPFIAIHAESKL

Compound | inhibition [1] [%] | inhibition [2] [%] | inhibition [3] [%]
C[C@H]1O[C@H](O[C@H]2[C@H](O)[C@@H](O)[C@@H](O[C@H]3[C@H](O)[C@@H](O)C(O)O[C@@H]3CO)O[C@@H]2CO)[C@H](O)[C@@H](O)[C@@H]1N[C@H]1C=C(CO)[C@@H](O)[C@H](O)[C@H]1O (some centres undefined) | 48.6 | 63.7 | 53.8
COc1ccc(-c2nn(-c3ccccc3)cc2/C=C2\S/C(=N\c3ccc(C)cc3)NC2=O)cc1 | 75.9 | 92.2 | 90
Cc1ccc(/N=C2/NC(=O)/C(=C/c3cn(-c4ccccc4)nc3-c3ccc([N+](=O)[O-])cc3)S2)cc1 | 65.1 | 58 | 88.2
Cc1ccc(/N=C2/NC(=O)/C(=C/c3cn(-c4ccccc4)nc3-c3ccccc3)S2)cc1 | 48.1 | 84.3 | 81.6

Results, then the compound that gave them:

inhibition [1] [%] | inhibition [2] [%] | inhibition [3] [%] | Compound
79.2 | 84 | 83.7 | Cc1ccc(/N=C2/NC(=O)/C(=C/c3cn(-c4ccccc4)nc3-c3ccc(C)cc3)S2)cc1
77.1 | 78 | 81.6 | Cc1ccc(/N=C2/NC(=O)/C(=C/c3cn(-c4ccccc4)nc3-c3ccc(F)cc3)S2)cc1
50.9 | 75 | 81.1 | Cc1ccc(/N=C2/NC(=O)/C(=C/c3cn(-c4ccccc4)nc3-c3ccc(Cl)cc3)S2)cc1
52.1 | 97.4 | 72.9 | Cc1ccc(/N=C2/NC(=O)/C(=C/c3cn(-c4ccccc4)nc3-c3ccc(Br)cc3)S2)cc1
